3 molecules from ChEMBL document CHEMBL1132494, “Bisphosphonate prodrugs: synthesis and in vitro evaluation of novel acyloxyalkyl esters of clodronic acid” (J Med Chem, 1999) can be followed below.

Series [1] can be described thus: Apparent partition coefficients was determined at a pH 7.4 by using the capacity factors of RP-HPLC. The format is physicochemical. The conditions noted are these: octanol/water. In outline:
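Tetraester log Papp estimated from RP-HPLC capacity factors (k'); C8 reversed-phase column, mobile phase 20 mM phosphate buffer pH 6.0/methanol 30:70 v/v; value reported for pH 7.4.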

Series [2] can be described thus: Hydrolysis half life at pH 7.4 against 50 mM phosphate buffer was determined. The format is ADME. In outline:
(§1)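 Chemical hydrolysis: compound (initial 0.9–1.8 mM) in preheated 50 mM phosphate buffer, μ = 0.15, pH 5.0 or 7.4, held at 37 °C. Samples taken at intervals and analysed by HPLC; kobs and t1/2 derived.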

Series [3] is described as follows: (§2) Hydrolysis half life against 10% rabbit liver homogenate was determined. The format is ADME, organism-based, Oryctolagus cuniculus. A digest of the protocol: (§3)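 Rabbit liver homogenized in ~4 vol isotonic phosphate buffer pH 7.4, spun 9000g 90 min 4 °C, supernatant stored −80 °C. Compound in 1 vol isotonic buffer plus 1 vol preheated 20% homogenate (10% final; initial 1.6–1.8 mM), 37 °C. Samples methanol-deproteinized and analysed by HPLC; kobs and t1/2 derived.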

Series [4] is described as follows: Binding affinity (Kobs) at a pH 7.4 against 50 mM phosphate buffer was determined. In outline:
as §1

For series [5], the species on record is Oryctolagus cuniculus. Briefly: Binding constant (Kobs) against 10% rabbit liver homogenate was determined. The format is ADME. In outline: as §3
Series [6] in a line: Binding affinity (Kobs) at a pH 5.0 against 50 mM phosphate buffer was determined. A digest of the protocol:
as §1

Series [7] can be described thus: Hydrolysis half life at pH 5.0 against 50 mM phosphate buffer was determined. The format is ADME. In outline: as §1
The species entered for series [8] is Homo sapiens. Briefly: Binding affinity (Kobs) against 80% human Serum esterase was determined. In outline: (§4)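 Compound dissolved in 1 vol phosphate buffer (50 mM, μ = 0.15, pH 7.4, 37 °C), then 4 vol preheated human serum added (80% serum; initial 1.4–1.7 mM); 37 °C water bath. Samples taken at intervals, deproteinized with equal volume methanol, centrifuged; supernatant dried and redissolved in mobile-phase buffer, or injected directly if labile. HPLC; kobs and t1/2 derived.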

A short description of series [9]: Hydrolysis half life against 80% human serum was determined. The format is ADME. In outline: as §4
Series [10] in a line: as §2. The format is tissue-based. In outline: as §3

On to `CC(C)(C)C(=O)OCOP(=O)(OCOC(=O)C(C)(C)C)C(Cl)(Cl)P(=O)(OCOC(=O)C(C)(C)C)OCOC(=O)C(C)(C)C`, for which the chromatographic logD in [1] was determined as 7.4.
As for `C1CCNCC1.C1CCNCC1.CC(C)(C)C(=O)OCOP(=O)(O)C(Cl)(Cl)P(=O)(O)OCOC(=O)C(C)(C)C`, the half-life in series [2] stood at 0.783 h; in series [3], 0.233 h. Moreover, the chromatographic logD in series [1] is -2.13. The k obs in series [4] is 1.67e-07 s⁻¹. Also, the K obs in series [5] came out at 0.51 min⁻¹.
With `CC(C)(C)C(=O)OCOP(=O)(O)C(Cl)(Cl)P(=O)(OCOC(=O)C(C)(C)C)OCOC(=O)C(C)(C)C`, the k obs worked out at 0.000117 s⁻¹ in series [6], 0.000113 s⁻¹ in series [4] and 0.000149 s⁻¹ in series [8]. Further, the half-life turned out to be 1.65 h in [7], 1.7 h in series [2] and 1.3 h in series [9]. Besides, in series [1], the chromatographic logD worked out at 1.56. The molecule also came in with a K obs in series [5] of 0.65 min⁻¹. This molecule gave a T1/2 in series [10] of 1.1 min.
